# Experimental data reported in publication PMC4327942 (Chemistry & biology, 2010).
# Legend:
# [1] = test system: HIF ODD-luciferase reporter; experiment: HTS of SH-SY5Y ODD-luc reporter cells, 384-well, 10 μM compound, 3 hr; type: cell-based, human; details: for activation at 10 µM: Homo sapiens, SH-SY5Y, 3 h, read-out: reporter activation (%)
# [2] = Iron binding by displacement of calcein from its complex with iron; type: physicochemical; details: for ka, association rate constant for iron binding: calcein-iron complex 1 μM:1 μM, oxyquinoline 5-20 μM; for Kd: read-out: KFe, apparent iron binding constant, calcein displacement, 5 mM Tris-HCl buffer (pH 7.5)
# [3] = test system: HIF ODD-luciferase reporter; experiment: ODD-luc reporter activation, concentration titration in 96-well plates; type: cell-based, human; details: SH-SY5Y; for IC50: Homo sapiens, read-out: IC50 (reporter activation); for “Lag,” (concentration lag of reporter titration curve): ODD-luc reporter
# [4] = test system: cortical neurons; experiment: Neuroprotection in HCA; type: cell-based, rat; details: HCA model
# In short: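 Forebrain neurons from E17 Sprague-Dawley rat embryos were plated at 10^6 cells/ml in 96-well plates. After 16 hr they were rinsed with warm PBS and moved to MEM containing 5 mM HCA plus test compound (0.25-2 μM). Incubation ran 24 hr or longer, until HCA-only controls reached 90% death. Viability was read by MTT.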
# [5] = 10 μM, 3 hr, SH-SY5Y-ODD-luc cells
compound,measurement,setting,value
"S=C(Nc1ccccc1)Nc1nccs1 [III, 1-phenyl-3-(1,3-thiazol-2-yl)thiourea]",reporter activation (fold),[1]; [5],5 fold
same,activation at 10 µM,[1],41%
"NNc1nc(-c2ccccc2)cc(-c2ccccc2)n1 [II, 2-hydrazinyl-4,6-diphenylpyrimidine]",reporter activation (fold),[1]; [5],6.7 fold
same,activation at 10 µM,[1],64%
same,iron chelation properties in solution (in words),[2],no iron chelation properties in solution
"Cc1cc(C2CCCCC2)n(O)c(=O)c1 [Ciclopirox, ciclopirox]",increase of background signal for the wild-type ODD-luc reporter (PYIP line),"[1]; 10 μM, 3 hr incubation",10 fold
same,reporter signal as % of the threshold value (control line AYIA),"[1]; 10 μM, 3 hr incubation, PYIP line",~50%
same,IC50,[3],4500 ± 500 nM
same,"“Lag,” (concentration lag of reporter titration curve)",[3],2 ± 0.5 µM
same,"ka, association rate constant for iron binding",[2],300 ± 50 M⁻¹ s⁻¹
same,Kd,[2],80 ± 20 nM
"Oc1cccc2cccnc12 [Oxyquinoline, 8-hydroxyquinoline]",reporter activation (fold),[1]; [5],4-5 fold
same,activation at 10 µM,[1],35 to 45%
same,IC50,[3],10000 ± 1000 nM
same,"“Lag,” (concentration lag of reporter titration curve)",[3],4 ± 0.5 µM
same,"ka, association rate constant for iron binding",[2],110 ± 20 M⁻¹ s⁻¹
same,Kd,[2],200 ± 50 nM
same,times less potent as neuroprotectants (versus compounds 7 and 8),[4],20-40 times
"O=C1/C(=N\Nc2nc3ccccc3s2)C(c2ccccc2)=NN1c1ccccc1 [(Z)-4-(benzo[d]thiazol-2-yl-hydrazono)-1,3-diphenyl-1H-pyrazol-5(4H)-one]",activation at 10 µM,[1],70%
N[C@@H](Cc1ccc(O)c(O)c1)C(=O)O [L-Dopa],reporter activation (fold),[1]; [5],3 fold
same,activation at 10 µM,[1],21%
O=C(C=C(O)c1ccccc1)c1ccccc1O [2′β-dihydroxychalcone],reporter activation (fold),[1]; [5],7.5 fold
same,reporter activation (%),"[1]; 10 μM, 3 hr, SH-SY5Y-ODD-luc cells, ciclopirox = 100%, DMSO = 0%",71%
"O=C1/C(=N\Nc2nccs2)C(c2ccccc2)=NN1c1ccccc1 [I, (Z)-1,3-diphenyl-4-(thiazol-2-yl-hydrazono)-1H-pyrazol-5(4H)-one]",activation at 10 µM,[1],86%
